Laboratory results published in ChEMBL document CHEMBL5113504, “Discovery of potent benzoxaborole inhibitors against SARS-CoV-2 main and dengue virus proteases” (Eur J Med Chem, 2022).
Active and inactive are the calls of the source. The rule behind the calls is not given here.

Columns and labels:
[1] = target: Replicase polyprotein 1ab (Severe acute respiratory syndrome coronavirus 2) (UniProt P0DTD1); experiment: Inhibition of C-terminal His tagged SARS CoV-2 main protease transfected in Escherichia coli BL21 (DE3) at 50 uM incubated in presence of DTT
In short: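 Mpro fluorogenic inhibition assay repeated with 1 mM DTT added to the assay buffer.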

[2] = target: Genome polyprotein (dengue virus type 2) (UniProt P29990); experiment: Inhibition of full length DENV2 NS2B-NS3 protease in human HeLa cells expressing luciferase reporter gene at 12.5 uM incubated for 24 hrs by luminescence analysis relative to control; format: cell-based
In short: (§1)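 Stable DENV2pro reporter HeLa cells seeded at 2×10^4 per well and dosed immediately; 24 h at 37 °C, lysed 15 min, coelenterazine (2.75 μM in PBS) injected, luminescence read 5 s. Triplicates; % inhibition vs untreated cells; EC50 by 4-parameter fit with cell-free background subtraction.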

[3] = target: Trypsin (Homo sapiens, UniProt P07477+P07478+P35030); experiment: Inhibition of trypsin (unknown origin) using Boc-Val-Pro-Arg-AMC as substrate assessed as enzymatic cleavage preincubated for 15 mins followed by substrate addition and measured after 15 mins by Continuous fluorimetric assay; format: protein assay
[4] = test system: HeLa; experiment: Cytotoxicity against human HeLa cells expressing luciferase-based DENV-2 protease reporter system assessed as reduction in cell viability by celltiter-blue assay; format: toxicity
In short: (§2)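 CellTiter-Blue viability in HeLa reporter cells or Huh-7 cells, on plates run in parallel with the reporter or titer-reduction assay under the same treatment; each concentration in triplicate.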

[5] = test system: HeLa; experiment: Cytotoxicity against human HeLa cells expressing renilla luciferase reporter construct assessed as reduction in cell viability at 12.5 uM by luciferase based analysis; format: toxicity
[6] = target: T1, Replicase polyprotein 1ab (Severe acute respiratory syndrome coronavirus 2, UniProt P0DTD1); experiment: (§3) Inhibition of C-terminal His tagged SARS CoV-2 main protease transfected in Escherichia coli BL21 (DE3) using 2-Abz-Ser-AlaVal-Leu-Gln-Ser-Gly-Tyr(3-NO2)-Arg-OH as substrate preincubated for 15 mins followed by substrate addition and measured after 15 mins by FRET assay
[7] = target: Replicase polyprotein 1ab (Severe acute respiratory syndrome coronavirus 2) (UniProt P0DTD1); experiment: Inhibition of C-terminal His tagged SARS CoV-2 main protease transfected in Escherichia coli BL21 (DE3) using 2-Abz-Ser-AlaVal-Leu-Gln-Ser-Gly-Tyr(3-NO2)-Arg-OH as substrate at 50 uM preincubated for 15 mins followed by substrate addition and measured after 15 mins by FRET assay relative to control; settings: time 30.0 min
[8] = target: T1, Replicase polyprotein 1ab; experiment: Chemical stability of the compound in SARS-CoV-2 main protease assay buffer assessed as SARS-CoV-2 main protease-mediated amide bond cleavage at 100 uM measured after 8 hrs by HPLC based UV-Vis analysis; format: ADME; settings: severe acute respiratory syndrome coronavirus 2, buffer
In short: (§4)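 Compound incubated with isolated protease (SARS-CoV-2 Mpro or DENV-2 protease) in that enzyme's assay buffer for 8 h; remaining compound quantified by HPLC with UV/Vis detection (peak AUC).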

[9] = test system: dengue virus type 2; experiment: Antiviral activity against Dengue virus serotype 2 infected in Huh-7 cells assessed as reduction in virus titer at 12.5 uM incubated for 48 hrs followed by infection of Vero E6 cells with supernatant and measured after 7 days by crystal violet staining based analysis relative to control; format: functional; parameters: scale not given: the % may be the effect or the level left; settings: time 9 day
In short: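 Huh-7 cells (1×10^4/well, overnight) infected with DENV-2 at MOI 1 for 2 h, medium changed, compound added; 48 h, triplicate supernatants pooled. Titer by plaque assay: Vero E6 infected 1 h with 10^-1 to 10^-6 dilutions, plaque medium 7 days, formaldehyde-fixed, crystal violet stained, plaques counted.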

[10] = target: T2, Genome polyprotein (dengue virus type 2, UniProt P29990); experiment: Inhibition of full length DENV2 NS2B-NS3 protease in human HeLa cells expressing luciferase reporter gene incubated for 24 hrs by luminescence analysis; format: cell-based; in short: as §1
[11] = Permeability of compound in PBS at pH 7.4 measured after 5 hrs by HPLC-UV based PAMPA assay; format: ADME; settings: pH 7.4, 5 h
[12] = target: T1, Replicase polyprotein 1ab; experiment: Inhibition of C-terminal His tagged SARS CoV-2 main protease transfected in Escherichia coli BL21 (DE3) assessed as inhibition constant by Michaelis-Menten analysis
[13] = test system: Huh-7; experiment: Cytotoxicity against human Huh-7 cells infected with Dengue virus serotype 2 assessed as reduction in cell viability by celltiter-blue assay; format: toxicity, cell-based; in short: as §2
[14] = target: T2, Genome polyprotein; experiment: Chemical stability of the compound in DENV2 NS2B-NS3 protease assay buffer assessed as DENV2 NS2B-NS3 protease-mediated amide bond cleavage by measuring reduction in AUC at 100 uM measured after 8 hrs by HPLC analysis; format: ADME; settings: dengue virus type 2, buffer; in short: as §4
[15] = target: Replicase polyprotein 1ab (Severe acute respiratory syndrome coronavirus 2) (UniProt P0DTD1); experiment: Reversible inhibition of C-terminal His tagged SARS CoV-2 main protease transfected in Escherichia coli BL21 (DE3) at 100 uM preincubated for 2 hrs followed by dilution to 3 uM and substrate addition measured after 15 mins by fluorimetric assay; settings: time 135.0 min
[16] = target: Replicase polyprotein 1ab (Severe acute respiratory syndrome coronavirus 2) (UniProt P0DTD1); experiment: […] inhibition of C-terminal His tagged SARS CoV-2 main protease transfected in Escherichia coli BL21 (DE3) assessed as decrease in Vmax with constant Km using varying concentrations of 2-Abz-Ser-AlaVal-Leu-Gln-Ser-Gly-Tyr(3-NO2)-Arg-OH as substrate by Michaelis-Menten analysis
[17] = target: Replicase polyprotein 1ab (Severe acute respiratory syndrome coronavirus 2) (UniProt P0DTD1); experiment: as §3, with “Potency index, ratio of boceprevir IC50 to test compound IC50 for inhibition” for “Inhibition”; settings: time 30.0 min

Row | SMILES | inhibition [1] | inhibition [2] | IC50 [3] | CC50 [4] | Activity [5] | IC50 [6] | inhibition [7] | Stability [8] | Activity [9] | EC50 [10] | permeability [11] | Ki [12] | Activity [13] | Stability [14] | inhibition [15] | inhibition [16] | Ratio IC50 [17]
1 | N=C(N)Nc1ccc(C(=O)Nc2ccc3c(c2)B(O)OC3)cc1 | Active | 23% | 61.4 µM | > 200 µM | Non-Toxic | 13.9 µM | 87.4% | Stable |  |  |  |  |  |  |  |  | 
2 | O=C(Nc1ccc2c(c1)B(O)OC2)c1cccc(OCc2ccccc2)c1 | Active | 81.2% |  | 55.2 µM | Non-Toxic | 6.1 µM | 99.6% | Stable | 67.4% | 2.4 µM | Permeable | 6.2 µM | Non-Toxic | Stable | Active | Active | 3
